Reference: ChEMBL document CHEMBL1671655, “Anidulafungin is fungicidal and exerts a variety of postantifungal effects against Candida albicans, C. glabrata, C. parapsilosis, and C. krusei isolates” (2009)
≈ marks a conversion by molar mass, not a printed value. Calls of active or inactive are those of the source. No cut-off for these calls is given here. Starred links: 1 amine or outer side, 2 acyl side, 3 side chain; linkers in the order of their positions; H or OH if unused. Positions of bridges follow the written chain, without caps; N, C: chain ends. Non-standard residues stand in square brackets, D forms with d. Residues, ends and D or L forms follow the SMILES beside them. *: point of attachment. pTerphenylCO(4''-OnC5H11) = CCCCCOc1ccc(-c2ccc(-c3ccc(C(=O)*)cc3)cc2)cc1; Orn(4R-OH,5R-OH) = O=C([C@H](C[C@@H](O)[C@@H](O)N[*:3])N[*:1])[*:2]; hTyr(3S-OH,4S-OH) = N[C@H](C(=O)O)[C@H](O)[C@@H](O)c1ccc(O)cc1; Pro(3S-OH,4S-Me) = C[C@H]1CN[C@H](C(=O)O)[C@H]1O; Hyp = O=C(O)[C@@H]1C[C@@H](O)CN1

How the values were obtained:
Nakaseomyces glabratus [1] = assay: Increase in susceptibility to calcofluor white in Candida glabrata isolate 1 assessed as cell wall damage at MIC after 1 hr relative to control; assay type: functional, organism-based
How it was run: (§1)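 Cells recovered 8 h after a 1-h drug exposure were grown to exponential phase in YPD with 1% glucose and adjusted to OD599 0.1. Undiluted and 10-fold serially diluted cultures were spotted onto YPD plates containing calcofluor white, then incubated at 30°C for 72 h. Growth compared with no-drug control cells; triplicate.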

Nakaseomyces glabratus [2] = assay: Fungicidal activity against Candida glabrata isolate 1 assessed as log reduction in bacterial count at 4 times MIC after 48 hrs by time-kill analysis; assay type: functional; conditions: isolate 1, 48 h
How it was run: (§2)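 Isolates subcultured twice on SDA, suspended to 0.5 McFarland, giving ~1 x 10^5 to 5 x 10^5 CFU/ml in MOPS-buffered RPMI 1640 (pH 7.0) with or without drug at multiples of MIC (MIC by CLSI M27-A3). Tubes shaken at 35°C with continuous drug. Sampled at 0–48 h, diluted 10-fold and plated on SDA; CFU counted after 48 h at 35°C. Run twice per isolate; means.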

Candida parapsilosis [3] = assay: Fungicidal activity against Candida parapsilosis isolate S assessed as log reduction in bacterial count at MIC after 48 hrs by time-kill analysis; assay type: functional; conditions: Lodderomyces parapsilosis
How it was run: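 Isolates subcultured twice on SDA, then suspended to 0.5 McFarland and diluted into RPMI 1640 (MOPS, pH 7.0) with or without anidulafungin, giving about 1 x 10^5 to 5 x 10^5 CFU/ml. Tubes were shaken at 35°C. Samples were taken at 0, 2, 4, 8, 12, 24 and 48 h, serially diluted 10-fold, plated on SDA, and CFU counted after 48 h at 35°C. Each isolate was run twice; mean values.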

Candida parapsilosis [4] = assay: Increase in susceptibility to SDS in Candida parapsilosis isolate 1 assessed as cell wall damage at 4 times MIC after 1 hr relative to control; assay type: functional, organism-based
How it was run: (§3)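 Cells recovered 8 h after a 1-h drug exposure were grown in YPD with 1% glucose to exponential phase and adjusted to OD599 0.1. Undiluted culture and 10-fold serial dilutions were spotted onto YPD plates containing SDS (0.01 to 0.04%), then incubated 72 h at 30°C. Growth compared with unexposed control cells; triplicate.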

Candida albicans [5] = assay: Fungicidal activity against Candida albicans isolate 2 assessed as log reduction in bacterial count at 4 times MIC after 48 hrs by time-kill analysis; assay type: functional; conditions: isolate 2, 48 h; how it was run: as §2
Candida albicans [6] = assay: Antifungal activity against Candida albicans isolate 2 by CLSI M27-A3 broth microdilution method; assay type: functional
How it was run: (§4)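 CLSI M27-A3 broth microdilution in RPMI 1640 buffered to pH 7.0 with MOPS. Starting inoculum 0.5 x 10^3 to 2.5 x 10^3 cells/ml, incubated at 35°C. MIC read as the lowest concentration giving >50% growth reduction versus control. Each isolate tested on at least three occasions.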

Nakaseomyces glabratus [7] = assay: Fungicidal activity against Candida glabrata isolate 1 assessed as log reduction in bacterial count at 4 times MIC after drug exposure for 1 hr followed by washout measured after 48 hrs in the absence of drug by PAFE study; assay type: functional
How it was run: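 Starting inoculum ~1 x 10^5 to 5 x 10^5 CFU/ml in MOPS-buffered RPMI 1640 (pH 7.0) with drug at multiples of the CLSI M27-A3 MIC. After 1 h at 35°C, cells washed and centrifuged three times at 1,400 x g for 10 min, then resuspended in warm drug-free RPMI. Shaken at 35°C and plated on SDA at 0–48 h; CFU counted after 48 h. Run twice per isolate; means.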

Pichia kudriavzevii [8] = assay: Fungicidal activity against Candida krusei isolate ATCC 6258 assessed as log reduction in bacterial count at 16 times MIC after 48 hrs by time-kill analysis; assay type: functional; conditions: isolate ATCC 6258, 48 h; how it was run: as §2
Candida parapsilosis [9] = assay: Antifungal activity against Candida parapsilosis isolate A assessed as time period for bacterial growth inhibition at 4 times MIC after 1 hr drug exposure; assay type: functional
How it was run: (§5)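 Inoculum of about 1 x 10^5 to 5 x 10^5 CFU/ml in MOPS-buffered RPMI (pH 7.0), shaken at 35°C and exposed to drug for 1 h. Cells then washed and centrifuged three times and resuspended in drug-free warm RPMI. Samples plated on SDA at 0, 2, 4, 8, 12, 24 and 48 h, with CFU counted after 48 h at 35°C. Run twice per isolate; values are means.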

Candida parapsilosis [10] = assay: Antifungal activity against Candida parapsilosis isolate A assessed as cell wall damage at MIC by Transmission electron microscopy; assay type: functional, organism-based
How it was run: (§6)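 Cells recovered 8 h after a 1-h drug exposure were grown on SDA for 24 h at 35°C. Colonies fixed at 4°C in 0.1 M cacodylate (pH 7.2) with 2% glutaraldehyde and 2% paraformaldehyde, ethanol-dehydrated and embedded in Lowicryl K4M. Thin sections examined by transmission EM.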

Pichia kudriavzevii [11] = assay: Increase in susceptibility to calcofluor white in Candida krusei isolate ATCC 6258 assessed as cell wall damage at 4 times MIC after 1 hr relative to control; assay type: functional, organism-based; how it was run: as §1
Candida albicans [12] = assay: Fungicidal activity against Candida albicans isolate 2 assessed as log reduction in bacterial count at 16 times MIC after 48 hrs by time-kill analysis; assay type: functional; conditions: isolate 2, 48 h; how it was run: as §2
Nakaseomyces glabratus [13] = assay: Increase in susceptibility to calcofluor white in Candida glabrata isolate 3 assessed as cell wall damage at 4 times MIC after 1 hr relative to control; assay type: functional, organism-based; how it was run: as §1
Candida albicans [14] = assay: Fungicidal activity against Candida albicans isolate 1 assessed as log reduction in bacterial count at MIC after 48 hrs by time-kill analysis; assay type: functional; conditions: isolate 1, 48 h; how it was run: as §2
Pichia kudriavzevii [15] = assay: Antifungal activity against Candida krusei isolate 1 assessed as cell wall damage at MIC by Transmission electron microscopy; assay type: functional, organism-based; how it was run: as §6
Pichia kudriavzevii [16] = assay: Antifungal activity against Candida krusei isolate ATCC 6258 assessed as time period for bacterial growth inhibition at 4 times MIC after 1 hr drug exposure; assay type: functional; how it was run: as §5
Candida parapsilosis [17] = assay: Antifungal activity against Candida parapsilosis isolate S by CLSI M27-A3 broth microdilution method; assay type: functional; conditions: Lodderomyces parapsilosis; how it was run: as §4
Candida parapsilosis [18] = assay: Fungicidal activity against Candida parapsilosis isolate S assessed as log reduction in bacterial count at 4 times MIC after drug exposure for 1 hr followed by washout measured after 48 hrs in the absence of drug by PAFE study; assay type: functional; conditions: Lodderomyces parapsilosis
How it was run: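 Inoculum about 1 x 10^5 to 5 x 10^5 CFU/ml in RPMI 1640 (MOPS, pH 7.0) with drug, shaken at 35°C for 1 h. Cells were then washed and centrifuged at 1,400 x g for 10 min (3 cycles) and resuspended in warm drug-free RPMI. Samples plated on SDA at 0, 2, 4, 8, 12, 24 and 48 h; CFU counted after 48 h at 35°C. Run twice per isolate; means.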

Candida parapsilosis [19] = assay: Antifungal activity against Candida parapsilosis assessed as time period for bacterial regrowth inhibition after 1 hr drug exposure; assay type: functional
Pichia kudriavzevii [20] = assay: Increase in susceptibility to SDS in Candida krusei isolate ATCC 6258 assessed as cell wall damage at 4 times MIC after 1 hr relative to control; assay type: functional, organism-based; how it was run: as §3
Candida albicans [21] = assay: Increase in susceptibility to calcofluor white in Candida albicans isolate 1 assessed as cell wall damage at MIC after 1 hr relative to control; assay type: functional, organism-based; how it was run: as §1
Pichia kudriavzevii [22] = assay: Fungicidal activity against Candida krusei isolate 1 assessed as log reduction in bacterial count at MIC after 48 hrs by time-kill analysis; assay type: functional; conditions: isolate 1, 48 h; how it was run: as §2
Candida parapsilosis [23] = assay: Increase in susceptibility to SDS in Candida parapsilosis isolate A assessed as cell wall damage at MIC after 1 hr relative to control; assay type: functional, organism-based; how it was run: as §3

CCCCCOc1ccc(-c2ccc(-c3ccc(C(=O)N[C@H]4C[C@@H](O)[C@@H](O)NC(=O)[C@@H]5[C@@H](O)[C@@H](C)CN5C(=O)[C@H]([C@@H](C)O)NC(=O)[C@H]([C@H](O)[C@@H](O)c5ccc(O)cc5)NC(=O)[C@@H]5C[C@@H](O)CN5C(=O)[C@H]([C@@H](C)O)NC4=O)cc3)cc2)cc1 [ANIDULAFUNGIN] ({pTerphenylCO(4''-OnC5H11)}-[Orn(4R-OH,5R-OH)]T[Hyp][hTyr(3S-OH,4S-OH)]T[Pro(3S-OH,4S-Me)]; lactam 1-C)
Activity (Nakaseomyces glabratus [1]): Active | log reduction (Nakaseomyces glabratus [2]): 2.77 log CFU/ml | log reduction (Candida parapsilosis [3]): 1.32 log CFU/ml | Activity (Candida parapsilosis [4]): Active | log reduction (Candida albicans [5]): 2.33 log CFU/ml | MIC (Candida albicans [6]): 0.03 µg/mL (≈ 0.0263 µM) | log reduction (Nakaseomyces glabratus [7]): 2.81 | log reduction (Pichia kudriavzevii [8]): 3.2 log CFU/ml | Time (Candida parapsilosis [9]): 8 h | Activity (Candida parapsilosis [10]): Active | Activity (Pichia kudriavzevii [11]): Active | log reduction (Candida albicans [12]): 2.86 log CFU/ml | Activity (Nakaseomyces glabratus [13]): Active | log reduction (Candida albicans [14]): 1.15 log CFU/ml | Activity (Pichia kudriavzevii [15]): Active | Time (Pichia kudriavzevii [16]): 8 h | MIC (Candida parapsilosis [17]): 1 µg/mL (≈ 0.877 µM) | log reduction (Candida parapsilosis [18]): 2.17 | Time (Candida parapsilosis [19]): >=12 hr | Activity (Pichia kudriavzevii [20]): Active | Activity (Candida albicans [21]): Active | log reduction (Pichia kudriavzevii [22]): 1.74 log CFU/ml | Activity (Candida parapsilosis [23]): Active
